ChEMBL document CHEMBL1143078, “Synthesis and anti-Helicobacter pylori activity of 5-(nitroaryl)-1,3,4-thiadiazoles with certain sulfur containing alkyl side chain” (Bioorg Med Chem Lett, 2008)
≈ marks a conversion by molar mass, not a printed value.

What was measured:
[1] = test system: Helicobacter pylori; experiment: Antibacterial activity against metronidazole-sensitive Helicobacter pylori assessed as inhibition zone diameter at 16 ug/disk after 3-5 days by paper disk diffusion assay; assay type: functional
Procedure, shortened: (§1)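 Filter paper disks (6 mm) loaded with compound in 40 μL methanol, dried, placed on Mueller–Hinton agar with 7% defibrinated horse blood pre-inoculated with H. pylori suspension (2 McFarland, 10⁷-10⁸ CFU/mL; 48 h cultures checked for coccoid forms); incubated microaerophilically (5% O2, 15% CO2, 80% N2) at 37 °C for 3–5 days; mean inhibition zone diameter (mm) of triplicates.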

[2] = test system: Nannizzia gypsea; experiment: Antifungal activity against Microsporum gypseum PTCC 5070 after […] by agar dilution method; assay type: functional
Procedure, shortened: (§2)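 Agar dilution on Sabouraud dextrose agar. Compound stocks in DMSO. Inocula about 10^5 CFU/mL from log-phase broth cultures. Plates run in triplicate at 30 °C: about 24–48 h for yeasts, about 72 h for moulds, about 168 h for dermatophytes. MIC is the lowest concentration with no visible growth on the plate.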

[3] = test system: Aspergillus niger; experiment: Antifungal activity against Aspergillus niger PTCC 5012 after 72 hrs by agar dilution method; assay type: functional; procedure, shortened: as §2
[4] = test system: Klebsiella pneumoniae; experiment: Antibacterial activity against Klebsiella pneumoniae ATCC 10031 after 18 hrs by serial dilution method; assay type: functional; conditions: ATCC 10031, 18 h
Procedure, shortened: (§3)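 Agar dilution MIC. Compound stock diluted with water, then serially doubled in melted Mueller–Hinton agar to 64, 32, 16 and 8 µg/mL. Plates inoculated with 1-5 × 10^4 CFU and incubated 18 h at 37 °C. MIC is the lowest concentration giving no visible growth.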

[5] = test system: Helicobacter pylori; experiment: Antibacterial activity against metronidazole-sensitive Helicobacter pylori assessed as inhibition zone diameter at 32 ug/disk after 3-5 days by paper disk diffusion assay; assay type: functional
Procedure, shortened: (§4)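 Filter-paper disk diffusion (6 mm disks), with the compound applied in 40 µL methanol and dried. Disks placed on Mueller–Hinton agar with 7% defibrinated horse blood, inoculated with 48 h H. pylori clinical-isolate suspension at 2 McFarland (10^7-10^8 CFU/mL). Incubated 3–5 days at 37 °C microaerophilically (5% O2, 15% CO2, 80% N2). Mean inhibition-zone diameter (mm) from triplicates.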

[6] = test system: Escherichia coli; experiment: Antibacterial activity against Escherichia coli ATCC 8739 after 18 hrs by serial dilution method; assay type: functional; conditions: ATCC 8739, 18 h; procedure, shortened: as §3
[7] = test system: Staphylococcus aureus; experiment: Antibacterial activity against Staphylococcus aureus ATCC 6538P after 18 hrs by serial dilution method; assay type: functional; procedure, shortened: as §3
[8] = test system: Saccharomyces cerevisiae; experiment: Antifungal activity against Saccharomyces cerevisiae PTCC 5177 after 72 hrs by agar dilution method; assay type: functional
[9] = test system: Candida albicans; experiment: Antifungal activity against Candida albicans PTCC 5027 after 72 hrs by agar dilution method; assay type: functional
[10] = test system: Staphylococcus epidermidis; experiment: Antibacterial activity against Staphylococcus epidermidis ATCC 12228 after 18 hrs by serial dilution method; assay type: functional; conditions: ATCC 12228, 18 h; procedure, shortened: as §3
[11] = test system: Helicobacter pylori; experiment: Antibacterial activity against metronidazole-sensitive Helicobacter pylori assessed as inhibition zone diameter at 8 ug/disk after 3-5 days by paper disk diffusion assay; assay type: functional; procedure, shortened: as §4
[12] = test system: Helicobacter pylori; experiment: Antibacterial activity against metronidazole-resistant Helicobacter pylori assessed as inhibition zone diameter at 8 ug/disk after 3-5 days by paper disk diffusion assay; assay type: functional; procedure, shortened: as §1
[13] = test system: Helicobacter pylori; experiment: Antibacterial activity against Helicobacter pylori isolate assessed as inhibition zone diameter at 4 ug/disk after 3-5 days by paper disk diffusion assay; assay type: functional; procedure, shortened: as §4
[14] = test system: Helicobacter pylori; experiment: Antibacterial activity against Helicobacter pylori isolate assessed as inhibition zone diameter at 0.5 ug/disk after 3-5 days by paper disk diffusion assay; assay type: functional; procedure, shortened: as §4
[15] = test system: Helicobacter pylori; experiment: Antibacterial activity against Helicobacter pylori isolate assessed as inhibition zone diameter at 16 ug/disk after 3-5 days by paper disk diffusion assay; assay type: functional; procedure, shortened: as §4
[16] = test system: Helicobacter pylori; experiment: Antibacterial activity against Helicobacter pylori isolate assessed as inhibition zone diameter at 2 ug/disk after 3-5 days by paper disk diffusion assay; assay type: functional; procedure, shortened: as §4
[17] = test system: Helicobacter pylori; experiment: Antibacterial activity against metronidazole-resistant Helicobacter pylori assessed as inhibition zone diameter at 16 ug/disk after 3-5 days by paper disk diffusion assay; assay type: functional; procedure, shortened: as §1
[18] = test system: Helicobacter pylori; experiment: Antibacterial activity against Helicobacter pylori isolate assessed as inhibition zone diameter at 8 ug/disk after 3-5 days by paper disk diffusion assay; assay type: functional; procedure, shortened: as §4
[19] = test system: Helicobacter pylori; experiment: Antibacterial activity against Helicobacter pylori isolate assessed as inhibition zone diameter at 1 ug/disk after 3-5 days by paper disk diffusion assay; assay type: functional; procedure, shortened: as §4
[20] = test system: Helicobacter pylori; experiment: Antibacterial activity against metronidazole-resistant Helicobacter pylori assessed as inhibition zone diameter at 32 ug/disk after 3-5 days by paper disk diffusion assay; assay type: functional; procedure, shortened: as §1
[21] = test system: Helicobacter pylori; experiment: Antibacterial activity against Helicobacter pylori isolate assessed as inhibition zone diameter at 32 ug/disk after 3-5 days by paper disk diffusion assay; assay type: functional; procedure, shortened: as §4
[22] = Cytotoxicity against mouse NIH/3T3 cells after 72 hrs by MTT assay; assay type: cell-based; conditions: NIH3T3, 72 h
Procedure, shortened: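 NIH/3T3 mouse fibroblasts in exponential phase trypsinized and seeded at 5×10^4 cells/mL, then given serially diluted compound in triplicate and incubated 72 h. MTT (5 mg/mL solution) added for 1 h, formazan dissolved in DMSO, absorbance read at 492 nm. IC50 calculated from dose-response curves versus untreated controls, as mean ± SD of triplicates.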

CCSCCSc1nnc(-c2ccccc2[N+](=O)[O-])s1
Activity [1]: 6 mm
MIC [2]: > 32 µg/mL
MIC [3]: > 32 µg/mL
MIC [4]: > 32 µg/mL
Activity [5]: 6 mm
MIC [6]: > 32 µg/mL
MIC [7]: > 32 µg/mL
MIC [8]: > 32 µg/mL
MIC [9]: > 32 µg/mL
MIC [10]: 32 µg/mL (≈ 97.7 µM)
Activity [11]: 6 mm

Cc1ncc([N+](=O)[O-])n1CCO [METRONIDAZOLE]
Activity [1]: 23 mm
Activity [12]: 11 mm
Activity [13]: 8.75 mm
Activity [14]: 6 mm
Activity [15]: 18.4 mm
Activity [16]: 7.5 mm
Activity [5]: 27 mm
Activity [17]: 12 mm
Activity [18]: 16.3 mm
Activity [19]: 6 mm
Activity [20]: 14 mm
Activity [21]: 20.7 mm
Activity [11]: 18 mm

CCSCCSc1nnc(-c2ccc([N+](=O)[O-])o2)s1
Activity [1]: 31 mm
Activity [12]: 16 mm
Activity [13]: 21.5 mm
Activity [14]: 6 mm
MIC [2]: > 32 µg/mL
Activity [15]: 30.7 mm
MIC [3]: > 32 µg/mL
Activity [16]: 16.4 mm
MIC [4]: > 32 µg/mL
Activity [5]: 42 mm
Activity [17]: 21 mm
Activity [18]: 28.3 mm
MIC [6]: > 32 µg/mL
Activity [19]: 11.1 mm
MIC [7]: > 32 µg/mL
Activity [20]: 28 mm
MIC [8]: > 32 µg/mL
IC50 [22]: 5 µg/mL (≈ 15.8 µM)
Activity [21]: 34.9 mm
MIC [9]: > 32 µg/mL
MIC [10]: 32 µg/mL (≈ 101 µM)
Activity [11]: 22 mm

CCS(=O)(=O)CCSc1nnc(-c2ncc([N+](=O)[O-])n2C)s1
Activity [1]: 40 mm
Activity [12]: 36 mm
Activity [13]: 23.4 mm
Activity [14]: 8.5 mm
MIC [2]: > 32 µg/mL
Activity [15]: 35.8 mm
MIC [3]: > 32 µg/mL
Activity [16]: 16.5 mm
MIC [4]: > 32 µg/mL
Activity [5]: 47 mm
Activity [18]: 29.7 mm
MIC [6]: > 32 µg/mL
Activity [19]: 11.9 mm
MIC [7]: > 32 µg/mL
MIC [8]: > 32 µg/mL
IC50 [22]: 100 µg/mL (≈ 275 µM)
Activity [21]: 40.7 mm
MIC [9]: > 32 µg/mL
MIC [10]: 32 µg/mL (≈ 88 µM)
Activity [11]: 35 mm

CCSCCSc1nnc(-c2ccc([N+](=O)[O-])s2)s1
Activity [1]: 50 mm
Activity [13]: 37.1 mm
Activity [14]: 16.8 mm
MIC [2]: > 32 µg/mL
Activity [15]: 47 mm
MIC [3]: > 32 µg/mL
Activity [16]: 28.9 mm
MIC [4]: > 32 µg/mL
Activity [5]: 50 mm
Activity [18]: 44.4 mm
MIC [6]: > 32 µg/mL
Activity [19]: 22.9 mm
MIC [7]: > 32 µg/mL
MIC [8]: > 32 µg/mL
IC50 [22]: 4.5 µg/mL (≈ 13.5 µM)
Activity [21]: 47.2 mm
MIC [9]: > 32 µg/mL
MIC [10]: 32 µg/mL (≈ 96 µM)
Activity [11]: 50 mm

CCS(=O)(=O)CCSc1nnc(-c2ccc([N+](=O)[O-])o2)s1
Activity [1]: 43 mm
Activity [12]: 29 mm
Activity [13]: 23.5 mm
Activity [14]: 6.6 mm
MIC [2]: > 32 µg/mL
Activity [15]: 33.1 mm
MIC [3]: > 32 µg/mL
Activity [16]: 18.3 mm
MIC [4]: > 32 µg/mL
Activity [5]: 46 mm
Activity [17]: 34 mm
Activity [18]: 29.1 mm
MIC [6]: > 32 µg/mL
Activity [19]: 12.6 mm
MIC [7]: > 32 µg/mL
Activity [20]: 41 mm
MIC [8]: > 32 µg/mL
IC50 [22]: 4.2 µg/mL (≈ 12 µM)
Activity [21]: 36.5 mm
MIC [9]: > 32 µg/mL
MIC [10]: 32 µg/mL (≈ 91.6 µM)
Activity [11]: 37 mm

CC1(C)S[C@@H]2[C@H](NC(=O)[C@H](N)c3ccc(O)cc3)C(=O)N2[C@H]1C(=O)O [AMOXICILLIN]
Activity [19]: 24.5 mm
